Bioassay records deposited in PubChem by several laboratories.
Rev-RRE block = HIV Rev-RRE protein-RNA interaction inhibition; P05866; Rev peptide-RRE RNA binding, FRET; inhibition, % at 8 µM; actives 0.79% (n = 97,000);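 active = inhibition above the screen-wide mean plus 3 SD, cut at about 35% in these data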
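Test system – labelled RRE RNA duplex and labelled Rev peptide · Signal – fluorescein-to-Cy5 FRET, 480 nm excitation · Evaluation – % inhibition of FRET ratio versus controls · Benchmarks – DMSO low control, neomycin B high control · Incubation – 5 min RNA-compound premix plus 15 min binding step, 25 °C · Medium – HEPES pH 7.5 salt buffer with EDTA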
PLK1 inh = PLK1 (human) kinase inhibition. recombinant PLK1 kinase, TR-FRET peptide phosphorylation. P53350. AID 619. actives 0.53% (n = 97,000). inhibition, % at 10 µM;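 active = inhibition of 50% or more in the single-concentration screen; inactive = inhibition below 50%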
Target sequence (P53350 whole entry, looked up): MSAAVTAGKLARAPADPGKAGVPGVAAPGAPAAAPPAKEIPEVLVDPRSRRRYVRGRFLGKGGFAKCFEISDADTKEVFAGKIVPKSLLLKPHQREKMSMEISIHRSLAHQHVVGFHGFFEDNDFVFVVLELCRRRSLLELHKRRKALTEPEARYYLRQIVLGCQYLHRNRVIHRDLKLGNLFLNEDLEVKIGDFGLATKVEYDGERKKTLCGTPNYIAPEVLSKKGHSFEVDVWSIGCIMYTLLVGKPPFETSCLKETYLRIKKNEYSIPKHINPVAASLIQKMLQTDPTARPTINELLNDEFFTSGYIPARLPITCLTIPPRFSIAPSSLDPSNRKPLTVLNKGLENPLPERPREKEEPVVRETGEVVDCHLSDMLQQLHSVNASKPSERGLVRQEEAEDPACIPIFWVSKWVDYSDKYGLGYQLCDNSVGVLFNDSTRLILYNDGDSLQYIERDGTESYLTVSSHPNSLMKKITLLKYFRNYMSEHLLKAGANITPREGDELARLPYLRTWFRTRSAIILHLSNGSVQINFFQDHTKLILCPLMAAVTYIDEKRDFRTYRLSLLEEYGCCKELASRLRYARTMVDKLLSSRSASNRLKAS
PLK1 PBD inh = Plk1 (human) PBD binding inhibition; Plk1 PBD phosphopeptide binding, fluorescence polarization; inhibition, %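 (tested at about 20 µM)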; actives 0.13% (n = 97,000); in the data active = inhibition above about 34%, passing the limit was not always enough
FAK blocker = inhibitors of human focal adhesion kinase; inhibition, %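 (tested at 7 µM)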; actives 0.84% (n = 97,000); AID 727; Q05397; biochemical FAK kinase activity assay; in the data active = inhibition above about 19%
F-actin modifier = modifiers of cytoskeleton assembly. HUVEC TNFa F-actin phalloidin imaging, high content. inhibition, % at 2 µM. actives 0.18% (n = 91,000);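 active = inhibition above the batch mean plus 3 SD and confirmed as a hit by visual image inspection, cut at about 30% in these data, passing the limit was not always enough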
E-sel TNF inh = blocks E-selectin expression induced by TNF alpha; inhibition, % at 2 µM; HUVEC TNFa-induced E-selectin immunofluorescence, high content; actives 0.71% (n = 120,000); AID 1246;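 active = inhibition above the batch mean plus 3 SD, and confirmed as a hit on visual image review, cut at about 43% in these data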
Numbers stand for hits; [ ] = dose if it differs, or a comment. In the library only some 2.2% were active in any assay of this set; here they are far more common.

`CCO/C(=C/c1sc2ccc(OC)cc2[n+]1CCCS(=O)(=O)[O-])CC` gave Rev-RRE block inactive, PLK1 inh inactive, PLK1 PBD inh inactive, FAK blocker inactive, F-actin modifier inactive and E-sel TNF inh inactive.
O=c1ncn(-c2ccccc2F)c2ncccc12 was read as Rev-RRE block inactive, PLK1 inh inactive, PLK1 PBD inh inactive, FAK blocker inactive, F-actin modifier inactive and E-sel TNF inh 67.4.
`COc1ccc(N2CCN(C(CNC(=O)C(=O)NCCCn3ccnc3)c3ccco3)CC2)cc1` (stereo unspecified) gave E-sel TNF inh inactive.
CCOC(=O)C1CCN(Cc2ccccc2C)CC1 was read as Rev-RRE block inactive, PLK1 inh inactive, PLK1 PBD inh inactive, FAK blocker inactive, F-actin modifier 30 and E-sel TNF inh inactive.
For Cc1sc2nc(SCC(=O)NCc3ccco3)[nH]c(=O)c2c1C the results were E-sel TNF inh inactive.
`O=C(NCCc1ccccc1)c1ccco1` gave Rev-RRE block inactive, PLK1 inh inactive, PLK1 PBD inh inactive, FAK blocker inactive, F-actin modifier inactive and E-sel TNF inh inactive.
`Clc1ccc(Sc2cc(Cl)c(-c3ccccc3)nn2)cc1` gave Rev-RRE block inactive, PLK1 inh inactive, PLK1 PBD inh inactive, FAK blocker inactive, F-actin modifier inactive and E-sel TNF inh inactive.
COc1ccc(NC(=O)/C(Cl)=C(/Cl)S(=O)Cc2ccccc2Cl)cn1 (stereo unspecified) was read as E-sel TNF inh 100.
For Cc1ccc(-n2nnc3c(=O)n(Cc4cc(C)ccc4C)cnc32)cc1 the results were Rev-RRE block inactive, PLK1 inh inactive, PLK1 PBD inh inactive, FAK blocker 22, F-actin modifier inactive and E-sel TNF inh inactive.
`Cc1cccc(NC(=O)Cn2nc(C(F)(F)F)cc2C2CC2)c1` gave Rev-RRE block inactive, PLK1 inh inactive, PLK1 PBD inh inactive, FAK blocker inactive, F-actin modifier 40 and E-sel TNF inh inactive.
O=C1c2cccc3c(N4CCCCC4)ccc(c23)C(=O)N1CCO was read as Rev-RRE block 118.0[fluorescence artefact?], PLK1 inh inactive, PLK1 PBD inh inactive, FAK blocker inactive, F-actin modifier inactive and E-sel TNF inh inactive.
For CCOC(=O)C1CCCN(C(=O)c2cc(=O)c3ccccc3o2)C1 (stereo unspecified) the results were Rev-RRE block inactive, PLK1 inh inactive, PLK1 PBD inh inactive, FAK blocker inactive, F-actin modifier inactive and E-sel TNF inh inactive.
`O=C(CSc1ccccc1[N+](=O)[O-])NC1CCS(=O)(=O)C1` (stereo unspecified) gave E-sel TNF inh inactive.
`O=C(c1ccc([N+](=O)[O-])cc1)N1CCSC1c1cccc(Cl)c1` (stereo unspecified) gave E-sel TNF inh inactive.
`Cc1cc(=O)oc2cc(OCC(=O)OCC(=O)NCc3ccc4c(c3)OCO4)ccc12` gave Rev-RRE block inactive, PLK1 inh inactive, PLK1 PBD inh inactive, FAK blocker inactive, F-actin modifier inactive and E-sel TNF inh 70.8.
Screening COc1ccc(CNC(=O)C(CCSC)NS(=O)(=O)c2ccccc2F)cc1 (stereo unspecified) returned E-sel TNF inh 78.6.
For CCOC(=O)C1=C(c2ccccc2)N=c2s/c(=C\c3ccco3)c(=O)n2C1c1cccs1 (stereo unspecified) the results were Rev-RRE block inactive, PLK1 inh inactive, PLK1 PBD inh inactive, FAK blocker 21 and E-sel TNF inh inactive.
`CCCn1c(C)nc2c(c1=O)c1nc3ccccc3nc1n2CCc1ccccc1` gave Rev-RRE block inactive, PLK1 inh inactive, PLK1 PBD inh inactive, FAK blocker inactive, F-actin modifier inactive and E-sel TNF inh inactive.
`CCOc1ccc(-c2csc(N)c2C(=O)OC)cc1` gave Rev-RRE block inactive, PLK1 inh inactive, PLK1 PBD inh inactive, FAK blocker inactive, F-actin modifier inactive and E-sel TNF inh inactive.
For CCN(CC(=O)Nc1cccc(OC)c1)C(=O)c1ccc(C)s1 the results were Rev-RRE block inactive, PLK1 inh inactive, PLK1 PBD inh inactive, FAK blocker inactive, F-actin modifier inactive and E-sel TNF inh inactive.
For COc1ccc(C2C/C(=N\O)C(C)(C)O2)cc1 (stereo unspecified) the results were Rev-RRE block inactive, PLK1 inh inactive, PLK1 PBD inh inactive, FAK blocker inactive and F-actin modifier inactive.
`CCOc1ccc(C2=Nn3c(nnc3-c3ccc(OC)cc3)SC2)cc1` gave Rev-RRE block inactive, PLK1 inh inactive, PLK1 PBD inh inactive, FAK blocker inactive, F-actin modifier inactive and E-sel TNF inh inactive.
Cc1ccc2cc3c(N)c(C(=O)N4CC(=O)Nc5ccccc54)sc3nc2c1 was read as Rev-RRE block 67, PLK1 inh inactive, PLK1 PBD inh inactive, FAK blocker inactive and E-sel TNF inh inactive.
Cc1nc2ccccc2c(=O)n1/N=C/c1ccc(O)cc1 was read as Rev-RRE block inactive, PLK1 inh inactive, PLK1 PBD inh inactive, FAK blocker inactive, F-actin modifier inactive and E-sel TNF inh 65.7.
For Nc1c(C(=O)C2CC2)sc2nc(-c3cccs3)cc(C(F)(F)F)c12 the results were Rev-RRE block 107.3[fluorescence artefact?], PLK1 inh inactive, PLK1 PBD inh inactive, FAK blocker inactive, F-actin modifier inactive and E-sel TNF inh inactive.
`CC1CCCN(Cc2cccc(Oc3ccccc3)c2)C1` (stereo unspecified) gave Rev-RRE block inactive, PLK1 inh inactive, PLK1 PBD inh inactive, FAK blocker inactive, F-actin modifier inactive and E-sel TNF inh inactive.
Cn1c(C(=O)OC(C(=O)NCc2ccco2)c2ccncc2)cc2sccc21 (stereo unspecified) was read as Rev-RRE block inactive, PLK1 inh inactive, PLK1 PBD inh inactive, FAK blocker inactive, F-actin modifier inactive and E-sel TNF inh inactive.
For Cc1ccccc1NC(=O)c1sc2nc[nH]c(=O)c2c1C the results were Rev-RRE block inactive, PLK1 inh inactive, PLK1 PBD inh inactive, FAK blocker inactive, F-actin modifier inactive and E-sel TNF inh inactive.
Screening Cc1nc(N)sc1N=Nc1ccc(F)cc1 returned Rev-RRE block inactive, PLK1 inh 58.6, PLK1 PBD inh inactive, FAK blocker inactive, F-actin modifier inactive and E-sel TNF inh inactive.
For CSc1cccc(NC(=O)C2CCCN(S(=O)(=O)c3ccc(F)cc3)C2)c1 (stereo unspecified) the results were Rev-RRE block inactive, PLK1 inh inactive, PLK1 PBD inh inactive, FAK blocker inactive, F-actin modifier inactive and E-sel TNF inh 58.7.
`Cc1n[nH]c(C)c1N1C(=O)c2cccc3c(N4CCCCCC4)ccc(c23)C1=O` gave Rev-RRE block 134.1[fluorescence artefact?], PLK1 inh inactive, PLK1 PBD inh inactive, FAK blocker inactive, F-actin modifier inactive and E-sel TNF inh inactive.
`O=C(Nc1cccc(Cl)c1)c1cnn2cccnc12` gave Rev-RRE block inactive, PLK1 inh 60, PLK1 PBD inh inactive, FAK blocker inactive and E-sel TNF inh inactive.
Screening Cc1cc(NC(=O)CSc2n[nH]c(N)n2)no1 returned E-sel TNF inh 67.0.
`CCOC(=O)c1ccc(NC(=O)CCc2nc(-c3ccc(Cl)cc3)no2)cc1` gave Rev-RRE block inactive, PLK1 inh inactive, PLK1 PBD inh inactive, FAK blocker inactive, F-actin modifier inactive and E-sel TNF inh inactive.
For Cc1ccc(NC(=O)CN(C)C(=O)/C=C/c2cccc(F)c2)cc1 the results were E-sel TNF inh inactive.
Screening CCn1c(SCc2nc(-c3ccccc3)no2)nnc1-c1cccs1 returned Rev-RRE block inactive, PLK1 inh inactive, PLK1 PBD inh inactive, FAK blocker inactive, F-actin modifier inactive and E-sel TNF inh inactive.
`Cc1nn(-c2ccccc2)c(C)c1C(=O)OC/C(O)=C(\C#N)c1nc2ccccc2[nH]1` gave Rev-RRE block 40, PLK1 inh inactive, PLK1 PBD inh inactive, FAK blocker inactive, F-actin modifier inactive and E-sel TNF inh inactive.
For C/C=C/C(=O)OCC(=O)Nc1cc(-c2cc(C)c(C)cc2C)nn1-c1ccccc1 the results were E-sel TNF inh inactive.
